This is an account of results in the RNAGym collection of RNA variant scans (doi:10.1126/science.aae0568).

This sample holds only a part of the variants without activity. Bounds are passed on as bounds.

The chains are these.
B1: tRNA (parent)
chain: GUUCCGUUGGCGUAAUGGUAACGCGUCUCCCUCCUAAGGAGAAGACUGCGGGUUCGAGUCCCGUACGGAACG

The variants in the data set derive from B1. The data set is described as follows: yeast fitness relative to wild type (ratio to wild type); higher = fitter; tRNA-Arg(CCU), competitive growth, 37 C, YPD. In short, it runs like this: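 Variants of the tRNA-Arg(CCU) gene, chemically synthesised with a 3% per-site mutation rate at 69 sites, were placed at the native genomic locus in Saccharomyces cerevisiae. The pooled strains were competed in YPD at 37°C for 24 hours in six parallel replicates. Gene amplicons from the start population and from each end population were read by 100-nucleotide paired-end sequencing. Darwinian fitness relative to wild type came from changes in genotype frequencies; genotypes needed ≥ 100 starting reads, and estimates < 0.5 were set to 0.5.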
For C4A C31A C33G U47A, the yeast fitness was at most 0.5.
The same measure for C4A C49U C55A C66U: 0.545; for C4G A20G C30G G58A: at most 0.5.
The same measure for C4A C30U C55U: at most 0.5.
The same measure for C4A G56C C60G C66U: 0.568; for C4G A37C G51A: 0.628.
For C4A G10A, the yeast fitness amounted to 0.819.
Turning to C4G A20C C31U, the yeast fitness stood at 0.536.
The same measure for C4A G18A C27A A37C G56A: 0.579; for C4A U13C U28A C34G: at most 0.5; for C4G A42G A45U U54C C55G C61A: at most 0.5.
The same measure for C4A U26A U32G U53A C62A G68C: at most 0.5; for C4A G6A U16C G38A G58C C66U: at most 0.5; for C4G A37G: 0.851.
The same measure for C4A G10C U26A U64A: at most 0.5; for C4A G51A: 0.725.
With C4G A15U C33A G52C C55G, the yeast fitness is at most 0.5.
Regarding C4A G23A C33G, the yeast fitness came to 0.655.
The same measure for C4A C30G C66A: at most 0.5; for C4A U8C: 0.887.
The same measure for C4A U8A: 0.694; for C4A C31G: 0.758; for C4A U7A U8A C46A G48A U64G: at most 0.5.
For the variant C4G A14C G25C A45U U47A A57U, the yeast fitness is at most 0.5.
The same measure for C4A U54C C61G: at most 0.5; for C4G A21G A45U C49U A70C: at most 0.5; for C4G A14C G25C A45U: at most 0.5.
The same measure for C4G C5U C11U: 0.505.
With C4A U32C A40U A69U, the yeast fitness is at most 0.5.
The same measure for C4A C49A: 0.684.
The same measure for C4G A14C G48C: 0.579; for C4G A36C A37G U64A: at most 0.5.
Turning to C4A G12C U13G C30U A65U, the yeast fitness is at most 0.5.
For the variant C4A G6A C33U A43U C49G G50C C61U C66U, the yeast fitness is at most 0.5.
The same measure for C4A G18C C31U A57G U64C: at most 0.5.
The same measure for C4G A15C U26G G41C U47C G68C: at most 0.5; for C4A U8A G18A C27U A45U: at most 0.5; for C4A U16C U35G A45U G51A: at most 0.5.
The same measure for C4A U26A U32G A65G: 0.793; for C4A C33G A57G: 0.576; for C4A U8C A14U A20C U28G: 0.54.
In the case of C4A G18C C34U, the yeast fitness was at most 0.5.
The same measure for C4G A57U U59C G67A: at most 0.5; for C4G A20C A40G G52C: 0.6; for C4A G17A: 0.718.
The same measure for C4A U7A C31A C55A: 0.717; for C4A G18A A20C U26G C27U C49U A69C: at most 0.5; for C4A U16C G17A G56A C61U: at most 0.5.
With C4A G17A G18A G25A C55A, the yeast fitness is at most 0.5.
The same measure for C4G A21C: 0.609; for C4A U13G U32G C55U G63C: at most 0.5; for C4G A14U C24U C49G G63A: at most 0.5.
The same measure for C4G A20C C30A C31G C34A A37G C49A A57C: at most 0.5; for C4G A14C G51C: at most 0.5; for C4G A40G A42U: at most 0.5.
The same measure for C4A U28C: 0.64; for C4A G6A U28G A37G: 0.738; for C4A C31A G56A: 0.649.
In the case of C4A U32C A40U C49G G68C, the yeast fitness is at most 0.5.
The same measure for C4G C5G U26G A45C C61U G67A: at most 0.5.
Regarding C4G A21G A45U C49U U64C C66U, the yeast fitness is at most 0.5.
The same measure for C4A G6A C11A C22U C29U C61A G67A: at most 0.5; for C4A G10C A69C: at most 0.5; for C4G A14U C31U G44A C46U C49U: at most 0.5.
The same measure for C4A U7C A21C C22U G50C A70U: at most 0.5; for C4G A20U C31G C62A: at most 0.5.
The same measure for C4G A15G A43G A57C A65U: at most 0.5; for C4G C5G C29A C34U A42U G50C: 0.531.
Turning to C4A C30U A40G, the yeast fitness is 0.542.
For the variant C4G C5G C31A U35C, the yeast fitness was at most 0.5.
C4A G9A C24U C30U A36G G67A: the yeast fitness turned out to be 0.565.
The same measure for C4G A20G C22G C33U A36C A40U: at most 0.5; for C4A G17C G23C A57C: at most 0.5; for C4A G23A C24G C61A C66U: at most 0.5.
The same measure for C4A G18A G58A A70U: at most 0.5.
The same measure for C4A C34G C61A: at most 0.5; for C4A U13A G18A G68C: at most 0.5.
For the variant C4G C5A A21C U54A A65U A69C, the yeast fitness was at most 0.5.
On to C4A C30G U59A, for which the yeast fitness amounted to 0.528.
The same measure for C4G A45U G48C: 0.501; for C4A U7A U13A C30A U64C: 0.56; for C4A G23C C31U A36C A43C G50C A70U: at most 0.5.
The same measure for C4A G18C C29A C31A A36U: at most 0.5.
The same measure for C4G A40C G68C: at most 0.5; for C4A U35A U47C C49U C62A A69G: at most 0.5.
Consider C4G A14C C24G U53C C62G, for which the yeast fitness is at most 0.5.
As for C4G A21U U28A C30G, the yeast fitness was at most 0.5.
The same measure for C4A G17C C22U: at most 0.5.
The same measure for C4G A14U G23A G56C: at most 0.5.
For C4A U32A G38C U47A, the yeast fitness is at most 0.5.
The same measure for C4G A21U C49G C66G G68C: 0.673; for C4A U7A A14G G17C: at most 0.5.
The same measure for C4A U28G G48A C49G G50U: at most 0.5; for C4G A42U G50C C62A G67U: at most 0.5.
For the variant C4G A57U A70U, the yeast fitness is 0.869.
The same measure for C4A G23A A40C U53C: at most 0.5; for C4A G9A U16A C30U A40G C46U: at most 0.5.
Consider C4G A40U C49A C55U, for which the yeast fitness came out at 0.515.
The same measure for C4A U8G A14U: 0.524.
The same measure for C4G A14U U59G: at most 0.5; for C4A G6C C55U G68C: at most 0.5.
The same measure for C4G A21C G23C A36U: 0.635.
Consider C4G C5G G10A G18A G44C C61A C62U C66U, for which the yeast fitness was at most 0.5.
The same measure for C4A G56A: 0.88; for C4A U7G C27U A45C: at most 0.5; for C4G C5U A37U C61A: at most 0.5.
In the case of C4A U28G C31U A40C A57G, the yeast fitness is at most 0.5.
The same measure for C4A C46G: 0.847.
The same measure for C4A C30G G50A: at most 0.5; for C4G A20U C31G G51A: at most 0.5; for C4A C33A: 0.705.
The same measure for C4A U26G U53G: at most 0.5; for C4A C31U A42C C66A: 0.523.
C4A G23A C29U C34G G38C U54A A57C: the yeast fitness was 0.602.
On to C4G C5G C34G A57G A65G C66U, for which the yeast fitness was at most 0.5.
As to C4A C31U C46A, the yeast fitness came to 0.726.
The same measure for C4A G17A C27G C55U: 0.62; for C4A G18C C29A C31A: 0.562.
The same measure for C4A U32C G48C C55U: at most 0.5; for C4A G17A G41A U47C G50C: at most 0.5.
The same measure for C4G C5G C11A A69C A70C: at most 0.5; for C4G A21G C34G: at most 0.5.
As to C4A C46A G67A, the yeast fitness came to 0.73.
The same measure for C4A C55A A69C A70U: at most 0.5; for C4A G10C C29G A65G: at most 0.5; for C4A U32A A57G A65U: at most 0.5.
The same measure for C4A C33A A40U: 0.522; for C4A U54G A65U: at most 0.5; for C4A G67C: 0.69.
The same measure for C4A U28A C62U C66A: at most 0.5.
As for C4A G18C C49A G52C, the yeast fitness is at most 0.5.
The same measure for C4A G18A C27U U28G C33G A36G: at most 0.5; for C4G A40U: 0.754; for C4G A40G: 0.74.
C4A U8G U64C: the yeast fitness worked out at 0.545.
The same measure for C4A U8A C24U: at most 0.5.
The same measure for C4A C33A C60A U64C: at most 0.5.
The same measure for C4A G25A C27U U28G C33G A36G: at most 0.5.
Take C4A C33G A45G A70U: the yeast fitness was at most 0.5.
For C4A G10A G23A, the yeast fitness was at most 0.5.
On to C4A C31G A40U, for which the yeast fitness is 0.62.
In the case of C4A C31G A40C, the yeast fitness was at most 0.5.
The same measure for C4A U47A A70G: 0.536; for C4A G6C G10A U28A: at most 0.5; for C4A G18A C34G C66U: at most 0.5.
The same measure for C4A G12A: 0.666; for C4G A15U A40C: at most 0.5; for C4G A20U C29U C49U: at most 0.5.
The same measure for C4A C33U A37G: at most 0.5.
As to C4A C49U A65U, the yeast fitness is at most 0.5.
Turning to C4G A36U C66G, the yeast fitness was at most 0.5.
For the variant C4A C34A, the yeast fitness is 0.817.
The same measure for C4A C34U: 0.666; for C4G C5A C27A C34A A42U: at most 0.5; for C4A U26C A37G G67C: at most 0.5.
The same measure for C4A C34G G39C: at most 0.5.
C4A G23A U35C G56A: the yeast fitness was at most 0.5.
The same measure for C4A G12C U19C C24G A43U C61U: 0.532; for C4A U32C: 0.912; for C4A G12A A45U: 0.546.
With C4G A36U C46U, the yeast fitness stood at 0.59.
The same measure for C4A G6A A21C C24U: 0.562.
For C4A C46G C62U, the yeast fitness is 0.609.
The same measure for C4G A21G A36U: at most 0.5.
The same measure for C4A C33U A65C: at most 0.5.
The same measure for C4A U35A A37U G67U: at most 0.5; for C4A U7A A20U C27G C29U C62G: 0.549.
